This is a sample that favours compounds with a hit; in the whole collection about 2.9% have one here.
CHO-K1 Ca antag – counter-screen for M1 antagonists: effect in parental CHO-K1 cells. ATP-induced calcium, Fluo-8 fluorescence. inhibition, % at 3 µM. hit rate 0.6% among 360,000. AID 602250;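 active means inhibition above a per-plate cutoff, the plate's mean sample inhibition plus 3 SD, cut at about 24% in these data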;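 further: 0% = DMSO plus EC80 ATP and 100% = DMSO alone without ATP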
M1 ag parental – M1 agonist counterscreen hit in parental CHO-K1 cells. Fluo-8 calcium fluorescence; scaled to maximal ATP response, vehicle zero. activation, % at 3 µM. hit rate 0.48% among 360,000. AID 602248; in the data active means activation above about 15%;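 further: untransfected CHO-K1 host cells lacking M1 receptor as counterscreen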
OX1R antag-1 – human HCRTR1 antagonism | CHO/OX1R cells, Fluo-8 calcium fluorescence, orexin A | O43613 | inhibition, % at 5 µM | hit rate 0.43% among 330,000 | AID 434989;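 active means inhibition above its plate's threshold, mean inhibition of all tested compounds on the plate plus 3 SD, cut at about 37% in these data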;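 further: 0% = orexin A challenge wells and 100% = SB-334867-A antagonist wells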
Target sequence (O43613 whole entry, looked up): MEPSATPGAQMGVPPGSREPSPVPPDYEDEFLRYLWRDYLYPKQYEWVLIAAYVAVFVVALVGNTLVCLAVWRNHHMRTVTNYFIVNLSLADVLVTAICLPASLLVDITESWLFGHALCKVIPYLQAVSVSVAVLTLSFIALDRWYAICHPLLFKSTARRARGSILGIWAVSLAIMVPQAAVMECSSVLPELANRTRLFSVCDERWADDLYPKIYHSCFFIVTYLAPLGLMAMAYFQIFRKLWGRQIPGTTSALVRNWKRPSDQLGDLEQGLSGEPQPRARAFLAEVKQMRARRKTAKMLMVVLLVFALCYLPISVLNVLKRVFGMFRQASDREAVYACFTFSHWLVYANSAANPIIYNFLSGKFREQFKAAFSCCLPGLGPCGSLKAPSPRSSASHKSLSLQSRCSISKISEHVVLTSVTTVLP
M1 PAM parental – nonselective activator or artifact in parental CHO-K1 calcium assay. hit rate 0.02% among 360,000. activation, % at 3 µM. ATP EC20, Fluo-8 calcium fluorescence; 0% at ATP EC20, 100% at ATP max;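 active means activation above the run cutoff, the mean activation of all test compounds plus 3 SD, cut at about 40% in these data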;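 further: peak over basal fluorescence ratio in a 140 s read after ATP addition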
OX1R antag-2 – OX1R (human) antagonism | O43613 | OX1R-expressing cells, FRET antagonist read-out | inhibition, % at 6.6 µM | hit rate 1.8% among 330,000; in the data active means inhibition mostly above about 38%, no sharp cut-off; inactive means mostly below about 40%;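 further: 0% = agonist challenge alone and 100% = reference antagonist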
CHO parental Ca – counter-screen for OX1R antagonists: effect in parental CHO cells. parental CHO-K1, ATP-induced calcium, Fluo-8 fluorescence. inhibition, % at 5.6 µM. hit rate 0.63% among 330,000. AID 463079;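 active means inhibition above that plate's mean sample inhibition plus 3 SD, cut at about 26% in these data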;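 further: 0% = ATP-challenged DMSO wells and 100% = DMSO wells without ATP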
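Assay system – parental CHO cells · Reagent – ATP stimulus · Detection – intracellular calcium via Fluo-8 no-wash fluorescent dye · Evaluation – percent inhibition of ATP-evoked calcium rise, normalized to controls · Controls – ATP wells versus no-ATP DMSO wells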
The depositor's hits bear a star; x = no result given.

SMILES	CHO-K1 Ca antag	M1 ag parental	OX1R antag-1	M1 PAM parental	OX1R antag-2	CHO parental Ca
O=C(COc1coc(CN2CCN(c3cccc(Cl)c3)CC2)cc1=O)NC1CCCC1	5	3	-16	-11	5	4
CCN(Cc1ccccc1)c1ccc(N=Nc2nn(C)c(C)c2[N+](=O)[O-])cc1	-13	0	-15	26	29	-2
CC(=O)c1c(C)[nH]c(C(=O)CSc2ccc(F)cc2)c1C	11	15*	14	-12	18	33*
c1ccc(CN(Cc2cccs2)C(c2cccs2)c2nnnn2C2CCCC2)cc1 (centres undefined)	-8	0	-26	10	9	34*
COc1ccc(C(=O)O)cc1S(=O)(=O)NCCCN1CCCC1=O	25*	0	13	-8	20	13
C[C@@H]1CN([C@@H](C)CO)C(=O)CCCn2nncc2CO[C@@H]1CN(C)C(=O)Nc1cccc(C(F)(F)F)c1	26*	0	x	-5	x	x
CC1=C(C(=O)N(C(C)C)C(C)C)CC(CC(=O)NCCN2CCOCC2)C(=O)N1CCCN1CCCC1=O (centres undefined)	26*	1	x	5	x	x
NC(=O)CC1NC(=O)c2cc([N+](=O)[O-])cc(I)c2OCCC(C(N)=O)NC(=O)[C@@H]2CCCN2C1=O (some centres undefined)	x	x	-15	x	61*	-11
CCOc1ccccc1NC(=O)CCN(c1ccc(C)cc1)S(=O)(=O)c1ccccc1	-8	1	1	23	55	-23
N#CC1=C(N)Nc2ncnn2C1c1ccccc1 (centres undefined)	x	x	-3	x	7	3
COc1ccccc1C(=O)NNC(=O)C1CCCO1 (centres undefined)	-16	0	-6	8	17	6
COc1ccc(F)cc1S(=O)(=O)NC1CC(C)(C)NC(C)(C)C1	28*	0	-12	-8	5	-13
O=C(Oc1ccccc1)c1ccccc1OS(=O)(=O)c1ccccc1	15	0	61*	-4	41	65*
Cc1csc(SCC(=O)NCc2ccccc2Cl)n1	-11	0	-24	15	-4	3
CC(C)(C)NC(=O)NC(=O)COC(=O)c1ccc(OC(F)F)cc1	28*	0	-14	-11	4	-7
Cc1sc[n+](CC(=O)c2ccc(Br)cc2)c1C	-8	1	-3	3	4	-9
CCC(C)(C)NC(=O)C(c1cccc(OC)c1OC)N(CCOC)C(=O)CCC(=O)Nc1cc(C)on1 (centres undefined)	-3	0	-12	-2	9	-11
O=C(CNC(=O)c1ccccc1)NCC(=O)OCC(=O)c1ccc([N+](=O)[O-])cc1	-2	0	-5	-6	54*	-4
CC(C)c1cc(N2CCC(=O)NC2=O)cc(C(=O)O)c1O	14	18*	-7	4	15	6
COc1ccc(-n2c(C)cc(C(=O)COC(=O)c3ccc(O)cc3O)c2C)cc1	-3	6	45*	-6	18	33*
CC1=C/C(=C\C=C(C#N)C#N)N(C)c2ccccc21	4	27*	44*	2	21	33*
COc1ccc(COC(=O)C2=C(C)NC(=O)NC2c2ccc(OC)c(OC)c2)cc1 (centres undefined)	24*	0	-15	-3	16	-22
CCOC(=O)C1=NN(C(=O)c2ccc(OC)cc2)C(O)(c2ccc(Cl)cc2)C1 (centres undefined)	1	8	-19	25	2	-9
CCc1cccc(CC)c1N1C(=O)COCC1=O	1	0	x	-14	x	x
Cc1nc2ccccc2c2oc(C(=O)N3CCc4ccccc4C3)cc12	19	3	-12	-2	35*	-11
SMILES	CHO-K1 Ca antag	M1 ag parental	OX1R antag-1	M1 PAM parental	OX1R antag-2	CHO parental Ca
Cc1cccc(NC(=O)N2CCCc3ccccc32)c1C	-5	1	x	17	x	x
Fc1ccc(-c2nnc(CSc3nnc4ccccn34)o2)cc1	-12	3	0	17	23	13
COc1cc(C(=O)Nc2cccc(-n3cnnn3)c2)cc(OC)c1OC	-13	4	-15	15	28	-12
CN(Cc1ccccc1)C(=O)COC(=O)C1CCN(S(=O)(=O)c2cccs2)CC1	-2	4	-10	1	5	1
CS(=O)(=O)Nc1ccccc1C(=O)NCc1ccccc1Cl	2	0	13	-1	12	9
Cc1ccc(NC(=O)c2ccccc2)cc1	-3	0	-29	3	24	-13
C[C@@H]1CN([C@@H](C)CO)C(=O)CCCn2nncc2CO[C@H]1CN(C)S(=O)(=O)c1ccc(-n2cccn2)cc1	-1	1	x	10	x	x
O=C(NCC(c1ccco1)N1CCCCC1)c1ccc2c(c1)S(=O)(=O)c1ccccc1C2=O (centres undefined)	-6	1	-44	3	63*	-28
CCN(CC(=O)NCc1ccccc1Cl)CC(=O)Nc1c(F)cccc1F	-4	1	-4	7	29	-10
Cc1csc(=O)n1CC(=O)OCc1nnc(-c2ccc([N+](=O)[O-])cc2)o1	-20	0	1	-2	37*	-2
c1ccc(CN2CCN(c3ncccn3)CC2)cc1	2	0	-8	-16	17	-15
CCOC(=O)N1CCC(N2Cc3cccc(C(=O)Nc4ccc(N(CC)CC)cc4C)c3C2=O)CC1	18	0	-27	-5	7	-21
O=C(NNc1ccnc2cc(Cl)ccc12)C1CCCCC1	14	12	31	-9	43	35*
c1ccc2c(c1)ccc1nnnn12	-6	0	-6	9	7	-21
c1csc(-c2nc(-c3ccc(-c4ccon4)s3)no2)c1	-11	0	28	3	40*	-9
CCCC(NCC(O)COc1ccc(-c2ccccc2)cc1)c1ccccc1 (centres undefined)	-5	2	38	12	-1	53*
O=C(COc1ccccc1/C=C1\SC(=S)NC1=O)Nc1ccc(F)cc1	-13	0	17	10	57*	11
Fc1ccc(NCc2nnc(SCc3nnc(-c4ccccc4)o3)n2Cc2ccccc2)cc1	10	2	73*	-6	51	51*
COc1ccc(/C=C2\SC(=O)N(CCNC(=O)CN3C(=O)NC4(CCCC4)C3=O)C2=O)cc1	-15	0	-14	-17	28	-6
CCOC(=O)CSc1ncnc2c1sc1nc(N3CCOCC3)c3c(c12)CCCC3	34*	-1	0	-6	10	-5
CCCNC(=O)C(Cc1ccc(F)cc1)NC(=O)c1ccccc1 (centres undefined)	-14	0	-25	5	10	-20
Cc1n[nH]c(=O)c2c(NC(=O)CSc3nncs3)oc(C)c12	3	0	-9	-7	48*	-3
C[C@H](O)[C@@H]1CN2CCc3c([nH]c4ccccc34)[C@@H]2C[C@@H]1N(C)C(=S)Nc1ccc(C#N)cc1	9	1	x	10	x	x
